Data on 23 compounds can be found in ChEMBL document CHEMBL1150328, “Acetic acid aldose reductase inhibitors bearing a five-membered heterocyclic core with potent topical activity in a visual impairment rat model” (J Med Chem, 2008).

Assay [1] in a line: (§1) Inhibition of ALR2 in Sprague-Dawley rat lens by spectrophotometry. Type of assay: tissue-based, Lens of camera-type eye. Summed up: (§2)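 Rat lens extract, ammonium sulfate fractionated and dialyzed. 30 °C, 0.1 M sodium phosphate pH 6.2 with 0.25 mL 10 mM D,L-glyceraldehyde and 0.25 mL 0.104 mM NADPH in 1 mL total. Preincubated 10 min without substrate, then read 5 min at 340 nm against a substrate-free blank. Screened at 10^-4 M, then 10^-5 to 10^-8 M. IC50 by linear regression of log-dose curve, ≥4 concentrations.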

Assay [2] is described as follows: Inhibition of ALR1 in Sprague-Dawley rat kidney by spectrophotometry. Type of assay: tissue-based. In a few lines: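 Rat kidney enzyme from 3 vol 10 mM sodium phosphate pH 7.2 homogenate (0.25 M sucrose, EDTA, β-mercaptoethanol), 40-75% ammonium sulfate cut, dialyzed. 37 °C, 0.25 mL 20 mM sodium D-glucuronate, 0.25 mL 0.12 mM NADPH, 0.1 M phosphate pH 7.2, 1 mL total. NADPH oxidation followed at 340 nm against a substrate-free blank.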

The subject of assay [3] is Rattus norvegicus. The assay can be described thus: Prevention of cataract development in severely galactosemic Sprague-Dawley Albino rat administered four timely daily as 3% eye-drop solution in precorneal region for 21 days. It is filed as functional, organism-based. In a few lines: (§3)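 Sprague-Dawley rats, 45-55 g, on 50% D-galactose chow, 15 per group. Both eyes dosed four times daily with 3% eye-drops or vehicle, starting one day before the diet switch. Lenses examined by slit-lamp after 1% atropine dilation at baseline and days 6, 8, 10, 14, 21. Graded stages 0-4, animals per stage counted, Mann-Whitney U-test.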

Assay [4] has as its system Rattus norvegicus. Description: Prevention of cataract development in severely galactosemic Sprague-Dawley Albino rat assessed as lens opacification administered four timely daily as 3% eye-drop solution in precorneal region for 21 days by slit-lamp microscopy. It is filed as functional, organism-based. The note with it: Lens of camera-type eye. In a few lines: as §3

In assay [5] the test system is Rattus norvegicus. The assay can be described thus: Prevention of cataract development in severely galactosemic Sprague-Dawley Albino rat assessed as lens opacification administered four timely daily as 3% eye-drop solution in precorneal region for 11 days by slit-lamp microscopy. The note with it: Lens of camera-type eye. Type of assay: functional, organism-based.

The test system of assay [6] is Rattus norvegicus. Description: Prevention of cataract development in severely galactosemic Sprague-Dawley Albino rat assessed as lens opacification administered four timely daily as 3% eye-drop solution in precorneal region for 12 days by slit-lamp microscopy. It is filed as functional, organism-based. The note with it: Lens of camera-type eye.
Assay [7] relates to Rattus norvegicus. Description: Prevention of cataract development in severely galactosemic Sprague-Dawley Albino rat assessed as lens opacification administered four timely daily as 3% eye-drop solution in precorneal region for 13 days by slit-lamp microscopy. Type of assay: functional, organism-based. To be noted: Lens of camera-type eye.
Assay [8] has as its system Rattus norvegicus. The assay can be described thus: Prevention of cataract development in severely galactosemic Sprague-Dawley Albino rat assessed as lens opacification administered four timely daily as 3% eye-drop solution in precorneal region for 14 days by slit-lamp microscopy. It is filed as functional, organism-based. The note with it: Lens of camera-type eye. In a few lines:
as §3

Assay [9] has as its system Rattus norvegicus. The assay can be described thus: Prevention of cataract development in severely galactosemic Sprague-Dawley Albino rat assessed as lens opacification administered four timely daily as 3% eye-drop solution in precorneal region for 15 days by slit-lamp microscopy. Type of assay: functional, organism-based. The note with it: Lens of camera-type eye.
Assay [10] deals with Rattus norvegicus. Description: Prevention of cataract development in severely galactosemic Sprague-Dawley Albino rat assessed as lens opacification administered four timely daily as 3% eye-drop solution in precorneal region for 16 days by slit-lamp microscopy. It is filed as functional, organism-based. To be noted: Lens of camera-type eye.
The subject of assay [11] is Rattus norvegicus. Description: Prevention of cataract development in severely galactosemic Sprague-Dawley Albino rat assessed as lens opacification administered four timely daily as 3% eye-drop solution in precorneal region for 17 days by slit-lamp microscopy. The note with it: Lens of camera-type eye. It is filed as functional, organism-based.
Assay [12] relates to Rattus norvegicus. The assay can be described thus: Prevention of cataract development in severely galactosemic Sprague-Dawley Albino rat assessed as lens opacification administered four timely daily as 3% eye-drop solution in precorneal region for 18 days by slit-lamp microscopy. Type of assay: functional, organism-based. The note with it: Lens of camera-type eye.
The species entered for assay [13] is Rattus norvegicus. The description is as §1. To be noted: Lens of camera-type eye. Type of assay: tissue-based. In a few lines: as §2
For assay [14], the species on record is Rattus norvegicus. The assay can be described thus: Inhibition of ALR2 in Sprague-Dawley rat lens at >100 uM by spectrophotometry. Type of assay: tissue-based. The note with it: Lens of camera-type eye. In a few lines:
as §2

The test system of assay [15] is Rattus norvegicus. Description: Prevention of cataract development in severely galactosemic Sprague-Dawley Albino rat assessed as lens opacification administered four timely daily as 3% eye-drop solution in precorneal region for 19 days by slit-lamp microscopy. Type of assay: functional, organism-based. To be noted: Lens of camera-type eye.
Assay [16] deals with Rattus norvegicus. Description: Prevention of cataract development in severely galactosemic Sprague-Dawley Albino rat assessed as lens opacification administered four timely daily as 3% eye-drop solution in precorneal region for 20 days by slit-lamp microscopy. Type of assay: functional, organism-based. The note with it: Lens of camera-type eye.

SMILES strings stand for the structures. Active and inactive are the calls of the source. The rule behind the calls is not given here. Where only a bound is given, the exact number is not on record here.

Turning to `COc1ccc(-c2noc(CC(=O)O)n2)cc1`, the IC50 in [1] is 270 nM; in assay [2], more than 10 µM. Moreover, the result in the assay with Rattus norvegicus [3], in the assay on Rattus norvegicus [4], with Rattus norvegicus [5], in the assay with Rattus norvegicus [6], with Rattus norvegicus [7] and in the assay with Rattus norvegicus [8] was Active. Also, the result in the assay with Rattus norvegicus [9], with Rattus norvegicus [10], in the assay with Rattus norvegicus [11] and in the assay with Rattus norvegicus [12] was Active.
Consider `O=C(O)Cc1coc(-c2ccccc2)n1`, for which the result in the assay listed under Rattus norvegicus [13] was inactive. The result in the assay listed under Rattus norvegicus [14] was Active.
Regarding `O=C(O)Cc1nc(Cc2ccccc2)no1`, the 50% inhibitory concentration (IC50) in assay [1] was 28400 nM; in assay [2] it was more than 10 µM.
On the same counts, the results for `O=C(O)Cc1nc(Cc2ccc(Br)cc2)no1` are 1660 nM and more than 10 µM.
Turning to `COc1ccc2c(C(=S)N(C)CC(=O)O)cccc2c1C(F)(F)F` [TOLRESTAT], the IC50 in [1] was 50 nM; in assay [2] it was more than 10 µM. Besides, the outcome in the assay on Rattus norvegicus [4], in the assay with Rattus norvegicus [5], with Rattus norvegicus [6], in the assay with Rattus norvegicus [7], with Rattus norvegicus [8] and in the assay on Rattus norvegicus [9] was Active. For the same compound, the outcome in the assay with Rattus norvegicus [10], with Rattus norvegicus [11], with Rattus norvegicus [12], in the assay with Rattus norvegicus [15] and with Rattus norvegicus [16] was Active.
In the case of `O=C(O)Cc1nc(Cc2ccc(F)cc2)no1`, the figures for the half-maximal inhibitory concentration (IC50) in [1] and in assay [2] were 21700 nM and more than 10 µM, respectively.
Regarding `Cc1ccc(-c2nc(CC(=O)O)co2)cc1`, the result in the assay filed under Rattus norvegicus [13] was inactive. The result in the assay listed under Rattus norvegicus [14] was Active.
As to `O=C(O)Cc1nc(-c2cccc([N+](=O)[O-])c2)no1`, the IC50 in assay [1] was 710 nM; in assay [2], more than 10 µM.
For `O=C(O)Cc1nc(-c2ccc(F)cc2)no1`, the IC50 was 8430 nM in assay [1] and more than 10 µM in assay [2].
Consider `O=C(O)Cc1nc(-c2ccccc2)no1`, for which the IC50 in assay [1] is 3330 nM; in assay [2], more than 10 µM.
On to `O=C(O)Cc1nc(-c2ccc(Br)cc2F)no1`, for which the IC50 in [1] is 2000 nM; in [2], more than 10 µM.
As for `Cc1ccc(-c2noc(CC(=O)O)n2)cc1`, the IC50 in [1] is 2500 nM; in [2], more than 10 µM.
For `O=C(O)Cc1nc(-c2ccc(Cl)cc2)no1`, the IC50 was 3950 nM in assay [1] and more than 10 µM in [2].
On the same counts, the results for `O=C(O)Cc1nc(-c2ccc(C(F)(F)F)cc2)no1` are 1080 nM and more than 10 µM.
In the case of `O=C(O)Cc1nc(Cc2ccc(C(F)(F)F)cc2)no1`, the half-maximal inhibitory concentration (IC50) in assay [1] was 6300 nM; in assay [2] it was more than 10 µM.
As to `Cc1ccc(Cc2noc(CC(=O)O)n2)cc1`, the IC50 in assay [1] was 5290 nM; in [2] it was more than 10 µM.
The matching figures for `O=C(O)Cc1nc(Cc2ccc(Cl)cc2)no1`: 5110 nM and more than 10 µM.
On the same counts, the results for `COc1ccc(Cc2noc(CC(=O)O)n2)cc1` are 8180 nM and more than 10 µM.
Take `O=C(O)Cc1nc(Cc2ccc(Br)cc2F)no1`: the IC50 in [1] is 360 nM; in assay [2], more than 10 µM.
Turning to `O=C(O)Cc1coc(-c2ccc(F)cc2)n1`, the result in the assay listed under Rattus norvegicus [13] was inactive. For the same compound, the outcome in the assay filed under Rattus norvegicus [14] was Active.
As to `O=C(O)Cc1nc(-c2ccc(Br)cc2)no1`, the IC50 is 690 nM in assay [1] and more than 10 µM in assay [2].
`COc1ccc(-c2nc(CC(=O)O)co2)cc1` had an IC50 in assay [1] of 54800 nM.
As to `O=C(O)Cc1nc(Cc2cccc([N+](=O)[O-])c2)no1`, the results for the IC50 in [1] and in assay [2] were 300 nM and more than 10 µM, respectively.
